Reference: ChEMBL document CHEMBL3352430, “4-Aminopyridyl-based CYP51 inhibitors as anti-Trypanosoma cruzi drug leads with improved pharmacokinetic profile and in vivo potency” (J Med Chem, 2014)
Calls of active or inactive are those of the source. The calls are words filed in the database; no cut-off is given here.

Key:
[1] = tested on: Intestine; assay: Drug uptake in mouse intestine at 50 mg/kg, po in 20% HP-beta-CD measured at 8 hrs post dose; assay type: ADME, organism-based; design: dose 50 mg/kg, route oral; conditions: in vivo
Procedure, shortened: (§1)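 Female Swiss Webster mice, 8 weeks old, given a single 50 mg/kg oral gavage dose in 20% HPβCD or 20% Kolliphor. Tissues taken from three mice at 2 and 8 h post dose. Homogenized by probe sonication in PBS (1:4 w/v), protein precipitated with acetonitrile, and compound measured by LC-MS/MS in μM.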

[2] = tested on: Liver; assay: Drug uptake in mouse liver at 50 mg/kg, po in 20% Kolliphor measured at 8 hrs post dose; assay type: ADME, organism-based; design: dose 50 mg/kg, route oral; conditions: in vivo; procedure, shortened: as §1
[3] = tested on: Lung; assay: Drug uptake in mouse lung at 50 mg/kg, po in 20% Kolliphor measured at 8 hrs post dose; assay type: ADME, organism-based; design: dose 50 mg/kg, route oral; conditions: in vivo; procedure, shortened: as §1
[4] = tested on: Heart; assay: Drug uptake in mouse heart at 50 mg/kg, po in 20% Kolliphor measured at 8 hrs post dose; assay type: ADME, organism-based; design: dose 50 mg/kg, route oral; conditions: in vivo; procedure, shortened: as §1
[5] = Drug uptake in mouse fat at 50 mg/kg, po in 20% Kolliphor measured at 8 hrs post dose; assay type: ADME, organism-based, Adipose tissue; design: dose 50 mg/kg, route oral; conditions: in vivo; procedure, shortened: as §1
[6] = Drug uptake in mouse skeletal muscle at 50 mg/kg, po in 20% Kolliphor measured at 8 hrs post dose; assay type: ADME, organism-based, Muscle tissue; design: dose 50 mg/kg, route oral; conditions: in vivo; procedure, shortened: as §1
[7] = tested on: Liver; assay: Drug uptake in mouse liver at 50 mg/kg, po in 20% HP-beta-CD measured at 8 hrs post dose; assay type: ADME, organism-based; design: dose 50 mg/kg, route oral; conditions: in vivo; procedure, shortened: as §1
[8] = tested on: Lung; assay: Drug uptake in mouse lung at 50 mg/kg, po in 20% HP-beta-CD measured at 8 hrs post dose; assay type: ADME, organism-based; design: dose 50 mg/kg, route oral; conditions: in vivo; procedure, shortened: as §1
[9] = tested on: Heart; assay: Drug uptake in mouse heart at 50 mg/kg, po in 20% HP-beta-CD measured at 8 hrs post dose; assay type: ADME, organism-based; design: dose 50 mg/kg, route oral; conditions: in vivo; procedure, shortened: as §1
[10] = Drug uptake in mouse fat at 50 mg/kg, po in 20% HP-beta-CD measured at 8 hrs post dose; assay type: ADME, organism-based, Adipose tissue; design: dose 50 mg/kg, route oral; conditions: in vivo; procedure, shortened: as §1
[11] = Drug uptake in mouse skeletal muscle at 50 mg/kg, po in 20% HP-beta-CD measured at 8 hrs post dose; assay type: ADME, organism-based, Muscle tissue; design: dose 50 mg/kg, route oral; conditions: in vivo; procedure, shortened: as §1
[12] = tested on: Trypanosoma cruzi; assay: Antitrypanosomal activity against Trypanosoma cruzi Y luc infected in mouse assessed as inhibition of parasitemia at 50 mg/kg, po bid in 20% HP-beta-CD administered for 4 consecutive days starting on day 3 of infection measured on day 7 post infection relative to vehicle-treated control; assay type: functional, organism-based; design: dose 50 mg/kg
Procedure, shortened: (§2)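 Female Swiss Webster mice, 8 weeks old, infected ip with 10^5 T. cruzi Y luc trypomastigotes. Only mice with detectable luminescence on day 3 were treated. Compound given by oral gavage bid for four days, as a suspension in 20% HPβCD or a solution in 20% Kolliphor, five mice per group. Vehicle group and benznidazole 50 mg/kg served as controls. On day 7, mice were injected ip with 150 mg/kg d-luciferin and imaged after 5 min under isoflurane. Percent inhibition calculated against untreated mice; two-tailed paired t test.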

[13] = tested on: Trypanosoma cruzi; assay: Antitrypanosomal activity against Trypanosoma cruzi Y luc infected in mouse assessed as inhibition of parasitemia at 25 mg/kg, po bid in 20% HP-beta-CD administered for 4 consecutive days starting on day 3 of infection measured on day 7 post infection relative to vehicle-treated control; assay type: functional, organism-based; design: dose 25 mg/kg; procedure, shortened: as §2
[14] = tested on: Mus musculus; assay: Toxicity in mouse assessed as weight loss at 12.5 to 50 mg/kg, po bid in 20% HP-beta-CD; assay type: organism-based; design: dose 12.5-50 mg/kg, route oral; conditions: in vivo
Procedure, shortened: (§3)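 Mice in the four-day oral treatment study were given compound bid by gavage in 20% HPβCD or 20% Kolliphor. They were watched for weight loss, mobility problems and changes in appearance throughout dosing.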

[15] = tested on: Mus musculus; assay: Toxicity in mouse assessed as mobility issues at 12.5 to 50 mg/kg, po bid in 20% HP-beta-CD; assay type: organism-based; design: dose 12.5-50 mg/kg, route oral; conditions: in vivo; procedure, shortened: as §3
[16] = tested on: Mus musculus; assay: Toxicity in mouse assessed as change in appearance at 12.5 to 50 mg/kg, po bid in 20% HP-beta-CD; assay type: organism-based; design: dose 12.5-50 mg/kg, route oral; conditions: in vivo; procedure, shortened: as §3
[17] = tested on: Mus musculus; assay: Toxicity in mouse assessed as weight loss at 12.5 to 50 mg/kg, po bid in 20% Kolliphor; assay type: organism-based; design: dose 12.5-50 mg/kg, route oral; conditions: in vivo; procedure, shortened: as §3
[18] = tested on: Mus musculus; assay: Toxicity in mouse assessed as mobility issues at 12.5 to 50 mg/kg, po bid in 20% Kolliphor; assay type: organism-based; design: dose 12.5-50 mg/kg, route oral; conditions: in vivo; procedure, shortened: as §3
[19] = tested on: Mus musculus; assay: Toxicity in mouse assessed as change in appearance at 12.5 to 50 mg/kg, po bid in 20% Kolliphor; assay type: organism-based; design: dose 12.5-50 mg/kg, route oral; conditions: in vivo; procedure, shortened: as §3
[20] = target: Sterol 14-alpha demethylase (Trypanosoma cruzi (strain CL Brener), UniProt Q7Z1V1); assay: Binding affinity to Trypanosoma cruzi CYP51 by UV-vis titration method; conditions: read-out: Kd(app)
Chain of Sterol 14-alpha demethylase (Q7Z1V1 whole entry): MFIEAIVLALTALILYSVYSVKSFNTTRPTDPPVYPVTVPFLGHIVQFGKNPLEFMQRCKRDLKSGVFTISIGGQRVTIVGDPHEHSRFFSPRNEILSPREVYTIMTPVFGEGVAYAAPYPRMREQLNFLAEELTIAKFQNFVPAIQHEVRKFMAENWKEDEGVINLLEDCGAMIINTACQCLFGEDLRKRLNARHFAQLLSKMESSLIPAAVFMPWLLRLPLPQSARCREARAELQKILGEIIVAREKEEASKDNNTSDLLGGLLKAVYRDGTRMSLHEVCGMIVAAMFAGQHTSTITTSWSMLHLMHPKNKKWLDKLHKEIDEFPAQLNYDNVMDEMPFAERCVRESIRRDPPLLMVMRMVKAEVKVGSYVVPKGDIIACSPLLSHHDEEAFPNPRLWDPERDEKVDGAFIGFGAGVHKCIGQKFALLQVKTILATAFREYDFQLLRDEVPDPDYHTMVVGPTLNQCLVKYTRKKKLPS

[21] = tested on: Trypanosoma cruzi; assay: Antitrypanosomal activity against Trypanosoma cruzi Y luc infected in mouse assessed as inhibition of parasitemia at 50 mg/kg, po bid in 20% Kolliphor administered for 4 consecutive days starting on day 3 of infection measured on day 7 post infection relative to vehicle-treated control; assay type: functional; procedure, shortened: as §2
[22] = tested on: C2C12; assay: Cytotoxicity against mouse C2C12 cells up to 10 uM; assay type: cell-based
Procedure, shortened: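 Mouse C2C12 myoblasts infected with T. cruzi CA-I/72, then exposed at 24 h postinfection to compound at 10 μM down to 5 pM in 5-fold steps for 72 h at 37 °C. Cells fixed in paraformaldehyde, stained with DAPI and scored by automated imaging. Triplicate wells; uninfected and infected untreated wells as controls.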

[23] = Half life in mouse at 50 mg/kg, po in 20% Kolliphor; assay type: ADME, organism-based; design: dose 50 mg/kg, route oral; conditions: in vivo
Procedure, shortened: (§4)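 Female Swiss Webster mice, 8 weeks old, given one oral gavage dose of 50 mg/kg as a 10 mg/mL preparation in the named vehicle (20% HPβCD suspension or 20% Kolliphor). Plasma sampled at about 0.25, 0.5, 1, 2, 4, 6, 8, 12 and 24 h, n = 3 per time point. Protein precipitated with 5 volumes acetonitrile, filtered, then LC-MS/MS. Values are averages of three mice.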

[24] = Half life in mouse at 50 mg/kg, po in 20% HP-beta-CD; assay type: ADME, organism-based; design: dose 50 mg/kg, route oral; conditions: in vivo; procedure, shortened: as §4
[25] = Tmax in mouse at 50 mg/kg, po in 20% Kolliphor; assay type: ADME, organism-based; design: dose 50 mg/kg, route oral; conditions: in vivo; procedure, shortened: as §4
[26] = Tmax in mouse at 50 mg/kg, po in 20% HP-beta-CD; assay type: ADME, organism-based; design: dose 50 mg/kg, route oral; conditions: in vivo; procedure, shortened: as §4
[27] = Cmax in mouse at 50 mg/kg, po in 20% Kolliphor; assay type: ADME, organism-based; design: dose 50 mg/kg, route oral; conditions: in vivo; procedure, shortened: as §4
[28] = Cmax in mouse at 50 mg/kg, po in 20% HP-beta-CD; assay type: ADME, organism-based; design: dose 50 mg/kg, route oral; conditions: in vivo; procedure, shortened: as §4
[29] = AUClast in mouse at 50 mg/kg, po in 20% Kolliphor; assay type: ADME, organism-based; design: time 0 - last, dose 50 mg/kg, route oral; conditions: plasma; procedure, shortened: as §4
[30] = AUClast in mouse at 50 mg/kg, po in 20% HP-beta-CD; assay type: ADME, organism-based, Plasma; design: time 0 - last, dose 50 mg/kg, route oral; conditions: plasma; procedure, shortened: as §4
[31] = Clearance in mouse at 50 mg/kg, po in 20% Kolliphor; assay type: ADME, organism-based; design: dose 50 mg/kg, route oral; conditions: in vivo; procedure, shortened: as §4
[32] = Clearance in mouse at 50 mg/kg, po in 20% HP-beta-CD; assay type: ADME, organism-based; design: dose 50 mg/kg, route oral; conditions: in vivo; procedure, shortened: as §4
[33] = tested on: Intestine; assay: Drug uptake in mouse intestine at 50 mg/kg, po in 20% Kolliphor measured at 8 hrs post dose; assay type: ADME, organism-based; design: dose 50 mg/kg, route oral; conditions: in vivo; procedure, shortened: as §1

Drug uptake [1]: Active
Drug uptake [2]: Active
Drug uptake [3]: Active
Drug uptake [4]: Active
Drug uptake [5]: Active
Drug uptake [6]: Active
Drug uptake [7]: Active
Drug uptake [8]: Active
Drug uptake [9]: Active
Drug uptake [10]: Active
Drug uptake [11]: Active
Kd [20]: ≤ 0.01 µM
half-life [23]: 4.39 h
half-life [24]: 6.88 h
Tmax [25]: 2.33 h
Tmax [26]: 4.67 h
Cmax [27]: 5.94 µM
Cmax [28]: 3.27 µM
AUC(0-t) [29]: 29.6 µM·h
AUC(0-t) [30]: 16.7 µM·h
CL/F [31]: 2.33 L/h/kg
CL/F [32]: 2.57 L/h/kg
Drug uptake [33]: Active
Compound: O=C(N[C@H](Cc1c[nH]c2ccccc12)C(=O)Nc1ccncc1)c1ccc(N2CCN(c3ccc(F)cc3F)CC2)cc1F
inhibition [12]: Active
inhibition [13]: Active
Activity [14]: Non-toxic
Activity [15]: Non-toxic
Activity [16]: Non-toxic
Activity [17]: Non-toxic
Activity [18]: Non-toxic
Activity [19]: Non-toxic
inhibition in vivo at 50 mg/kg [21]: 98.4%
Activity [22]: Non-toxic
